For eleven compounds, IC50 results are on record in ChEMBL document CHEMBL4706676 (Bioorg Med Chem Lett, 2021).

The structures appear in SMILES notation. pIC50: −log10 of the molar value.

Common to all, as to assay type: functional, cell-based
For one experiment, the system named is CWR22R. Put plainly: Antiproliferative activity against human 22Rv1 cells assessed as reduction in cell viability. Summed up: (§1)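 Human prostate cancer cells taken from exponential-phase culture, seeded at 8000–12,000 cells/well and allowed 24 h recovery. Compounds then added at 10 half-log concentrations in triplicate, with medium-only controls, for a total 96 h exposure. After a PBS wash, cells stained with propidium iodide plus 0.1% Triton X-100 for 1–2 h at room temperature. Fluorescence read (ex 530/em 620 nm) as attached viable cells. IC50 from 4-parameter curve fit, geometric mean of three independent experiments.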

In the next experiment the test system is DU-145. Briefly: Antiproliferative activity against human DU-145 cells assessed as reduction in cell viability. Summed up:
as §1

For another experiment, the system named is LNCaP. Briefly: Antiproliferative activity against human LNCaP cells assessed as reduction in cell viability. In a few lines: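 Human prostate cancer cells taken from exponential-phase culture, seeded at 8000–12,000 cells/well and allowed 24 h recovery. Compounds then added at 10 half-log concentrations in triplicate, with medium-only controls, for a total 96 h exposure. After a PBS wash, cells stained with propidium iodide plus 0.1% Triton X-100 for 1–2 h at room temperature. IC50 from 4-parameter curve fit, geometric mean of three independent experiments.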

The next experiment has as its system VCaP. Briefly: Antiproliferative activity against human VCaP cells assessed as reduction in cell viability. Summed up:
as §1

One may read the pIC50 as the negative decadic logarithm of the IC50, by convention in mol/L. Regarding `CC(O)(C[S+]([O-])c1ccc(OC(F)(F)F)cc1)C(=O)Nc1ccc(C#N)c(C(F)(F)F)c1` (stereo not drawn), the pIC50 is 4.39 in the experiment with CWR22R (Homo sapiens, 22Rv1); 4.28 in the experiment on DU-145 (Homo sapiens, DU-145); 4.44 in the experiment on LNCaP (Homo sapiens, LNCaP); 4.27 in the experiment on VCaP.
For `CC(O)(C[S+]([O-])c1ccc(C(F)(F)F)cn1)C(=O)Nc1ccc([N+](=O)[O-])cc1C(F)(F)F` (stereo not drawn) the same measures were below 4.00, below 4.00, below 4.00 and below 4.00.
For `CC(O)(C[S+]([O-])c1ccc(F)c(F)c1)C(=O)Nc1ccc([N+](=O)[O-])cc1C(F)(F)F` (single isomer, unassigned) the same measures were below 4.00, below 4.00, below 4.00 and below 4.00.
For the compound `CC(O)(C[S+]([O-])c1ccccn1)C(=O)Nc1ccc([N+](=O)[O-])cc1C(F)(F)F` (stereo not drawn), the pIC50 is below 4.00 with CWR22R (Homo sapiens, 22Rv1); below 4.00 in the experiment with DU-145 (Homo sapiens, DU-145); below 4.00 with LNCaP (Homo sapiens, LNCaP); 4.00 in the experiment on VCaP.
For `CC(O)(C[S+]([O-])c1ccccn1)C(=O)Nc1ccc(C#N)c(C(F)(F)F)c1` (stereo not drawn), the pIC50 in the experiment with CWR22R (Homo sapiens, 22Rv1) is below 4.00; in the experiment on DU-145 (Homo sapiens, DU-145) it was below 4.00; with LNCaP (Homo sapiens, LNCaP), below 4.00; in the experiment on VCaP it was below 4.00.
For the compound `CC(O)(C[S+]([O-])c1ccc(F)cc1F)C(=O)Nc1ccc([N+](=O)[O-])cc1C(F)(F)F` (stereo not drawn), the pIC50 in the experiment on CWR22R (Homo sapiens, 22Rv1) is 4.29; with DU-145 (Homo sapiens, DU-145), below 4.00; in the experiment on LNCaP (Homo sapiens, LNCaP), 4.61; with VCaP it was below 4.00.
As to `CC(O)(C[S+]([O-])c1ccccc1OC(F)(F)F)C(=O)Nc1ccc([N+](=O)[O-])cc1C(F)(F)F` (stereo not drawn), the pIC50 in the experiment with CWR22R (Homo sapiens, 22Rv1) is 4.82; in the experiment with DU-145 (Homo sapiens, DU-145), 4.51; in the experiment on LNCaP (Homo sapiens, LNCaP) it was 5.04; in the experiment on VCaP, 4.68.
In the same order, the values of `CC(O)(C[S+]([O-])c1ccc(C(F)(F)F)cc1)C(=O)Nc1ccc([N+](=O)[O-])cc1C(F)(F)F` (stereo not drawn) are 4.68, 4.44, 4.59 and 4.62.
In the same order, the values of `CC(O)(C[S+]([O-])c1ccc(OC(F)(F)F)cc1)C(=O)Nc1ccc([N+](=O)[O-])cc1C(F)(F)F` (stereo not drawn) are below 4.00, below 4.00, below 4.00 and below 4.00.
In the same order, the values of `CC(O)(C[S+]([O-])c1ccc(C(F)(F)F)cn1)C(=O)Nc1ccc(C#N)c(C(F)(F)F)c1` (stereo in doubt; form 1) are 4.18, 4.00, 4.02 and below 4.00.
For the compound `CC(O)(C[S+]([O-])c1ccc(C(F)(F)F)cn1)C(=O)Nc1ccc(C#N)c(C(F)(F)F)c1` (stereo in doubt; form 2), the pIC50 in the experiment on CWR22R (cwr22r) was 4.11; with DU-145 (du-145), below 4.00; with LNCaP (lncap), below 4.00.
